Source: ChEMBL document CHEMBL1121812, “Promotion of carbohydrate oxidation in the heart by some phenylglyoxylic acids” (1981)

Experiments:
Rattus norvegicus [1] = species: Rattus norvegicus; experiment: Compound was tested in vitro for pyruvate oxidation in Rat, measured as % conversion of [14C]pyruvate to 14CO2 at 0.5 mM concentration of DCA (dichloroacetic acid); type: functional
In short: (§1)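 Rat diaphragm cut into four portions, each weighed and preincubated 1 h at 37 °C in Krebs-Ringer bicarbonate, pH 7.4, gassed O2/CO2 (18:1), alone (control) or with compound. Then 4 mM (final) 1- or 2-14C sodium pyruvate added, 1 h at 37 °C. Stopped with H2SO4; 14CO2 trapped in hyamine hydroxide, scintillation counted. Tissue-free blanks included. Reported as percent stimulation versus control.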

Rattus norvegicus [2] = species: Rattus norvegicus; experiment: Percent Stimulation of pyruvate oxidation in Rat by the compound was measured at 2 mM concentration of DCA (dichloroacetic acid); type: functional; in short: as §1
Rattus norvegicus [3] = species: Rattus norvegicus; experiment: Percent stimulation of pyruvate oxidation in rat diaphragm by the compound was measured at 2 mM concentration; type: functional; in short: as §1
[4] = molecular target: T1, Pyruvate dehydrogenase kinase (Rattus norvegicus) (UniProt Q63065+A6IPZ9+Q64536+O54937); experiment: Pyruvate dehydrogenase active/ Pyruvate dehydrogenase total was measured by sc administering the DCA in rat at a dose of 1.2 mmol/kg; type: functional, organism-based
In short: (§2)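 Hearts frozen in liquid N2, powdered, homogenized in ice-cold phosphate/EDTA/DTT/pyruvate medium. PDH active assayed directly; PDH total after 20 min at 30 °C with 5 mM MgCl2, 2.5 mM CaCl2. 14CO2 from 0.1 mM [1-14C]pyruvate with CoA, NAD, TPP at 30 °C; expressed as % PDH active/total; ≥3 rats/group.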

[5] = molecular target: T1, Pyruvate dehydrogenase kinase (Rattus norvegicus); experiment: Pyruvate dehydrogenase activity in vivo was measured following subcutaneous administration of 1.2 mmol/kg; type: functional, organism-based; in short: as §2
[6] = molecular target: T1, Pyruvate dehydrogenase kinase (Rattus norvegicus); experiment: Tested for pyruvate oxidation in rat diaphragm, measured as % conversion of [14C]pyruvate to 14CO2 at 0.5 mM concentration of DCA (dichloroacetic acid); type: functional, tissue-based; in short: as §1
Rattus norvegicus [7] = species: Rattus norvegicus; experiment: Percent Stimulation of pyruvate oxidation in rat diaphragm by the compound was measured at 2 mM concentration; type: functional; in short: as §1
[8] = molecular target: T1, Pyruvate dehydrogenase kinase (Rattus norvegicus); experiment: Percent Stimulation of pyruvate oxidation in rat diaphragm was measured at 2 mM concentration of DCA (dichloroacetic acid); type: functional, tissue-based; in short: as §1
[9] = molecular target: T1, Pyruvate dehydrogenase kinase (Rattus norvegicus); experiment: Tested for pyruvate oxidation in rat diaphragm, measured as % conversion of [14C]pyruvate to 14CO2 at 2 mM concentration; type: functional, tissue-based; in short: as §1
[10] = test system: pyruvate dehydrogenase (Rattus norvegicus); experiment: Tested for pyruvate oxidation in rat diaphragm, measured as % conversion of [14C]pyruvate to 14CO2 at 5 mM concentration
Rattus norvegicus [11] = species: Rattus norvegicus; experiment: Percent Stimulation of pyruvate oxidation in Rat by the compound was measured at 0.5 mM concentration of DCA (dichloroacetic acid); type: functional; in short: as §1
Rattus norvegicus [12] = experiment: Pyruvate dehydrogenase activity in vivo was measured following subcutaneous administration of 1.2 mmol/kg of the DCA in rat at a dose of 1.2 mmol/kg; type: functional; in short: as §2
Rattus norvegicus [13] = species: Rattus norvegicus; experiment: (§3) Compound was tested in vitro for pyruvate oxidation in rat diaphragm, measured as % conversion of [14C]pyruvate to 14CO2 at 2 mM concentration of DCA (dichloroacetic acid); type: functional; in short: as §1
[14] = test system: Pyruvate dehydrogenase complex (Rattus norvegicus); experiment: Tested for pyruvate oxidation in rat diaphragm, measured as % conversion of [14C]pyruvate to 14CO2 at 2 mM concentration
Rattus norvegicus [15] = experiment: Pyruvate dehydrogenase active/ Pyruvate dehydrogenase total was measured by sc administering the compound in rat at a dose of 1.2 mmol/kg; type: functional; in short: as §2
Rattus norvegicus [16] = species: Rattus norvegicus; experiment: as §3; type: functional; in short: as §1; remark: listed apart in the source

SMILES	PDH active/PDH total [4] [%]	PDH active/PDH total [5] [%]	Stimulation [6] [%]	Stimulation [8] [%]	Stimulation [9] [%]	Stimulation [10] [%]	further results
COc1ccc(C(N)C(=O)O)cc1 (stereo in doubt; L-27) [listing 1 of 2 here]	–	–	–	–	–	–	Stimulation (Rattus norvegicus [1]): 79%; Stimulation (Rattus norvegicus [2]): 122%; Stimulation (Rattus norvegicus [3]): 124%
N[C@H](C(=O)O)c1ccc(O)cc1 (stereo in doubt; D-26) [OXFENICINE]	–	–	–	–	–	–	Stimulation (Rattus norvegicus [2]): 130%; Stimulation (Rattus norvegicus [3]): 26%
O=C(O)C(=O)c1ccc(O)cc1	96	12	63	142	–	–	Stimulation (Rattus norvegicus [7]): 80%
COc1ccc(C(=O)C(=O)O)cc1	97	49	62	161	132	–	Stimulation (Rattus norvegicus [7]): 132%
O=C(O)C(=O)c1ccc(CO)cc1	–	–	12	108	23	–	–
CCS(=O)(=O)Nc1ccc(C(=O)C(=O)O)cc1	–	–	16	100	22	–	–
N[C@H](C(=O)O)c1ccc(O)cc1 (stereo in doubt; D-26)	87	26	–	–	–	–	–
COc1ccc(C(N)C(=O)O)cc1 (stereo in doubt; D-28) [listing 1 of 2 here]	–	–	–	–	–	–	Stimulation (Rattus norvegicus [2]): 108%; Stimulation (Rattus norvegicus [3]): 17%
C=CCc1cc(C(=O)C(=O)O)ccc1O	90	11	11	120	29	–	–
CC(C)Sc1ccc(C(=O)C(=O)O)cc1	96	51	26	200	162	–	–
NC(C(=O)O)c1ccc(Cl)cc1 (stereo not given)	90	43	43	99	102	–	–
NC(=O)c1ccc(C(=O)C(=O)O)cc1	–	–	–	200	–	20	Stimulation (Rattus norvegicus [7]): 11%
N[C@H](C(=O)O)c1ccc(O)cc1 (stereo in doubt; L-25) [OXFENICINE]	–	–	–	–	–	–	Stimulation (Rattus norvegicus [11]): 84%; Stimulation (Rattus norvegicus [2]): 123%; Stimulation (Rattus norvegicus [3]): 136%
O=C(O)C(=O)c1cc(I)c(O)c(I)c1	87	12	5	120	85	–	–
O=C(O)C(=O)c1ccccc1	87	38	42	219	85	–	–
Cc1ccc(C(=O)C(=O)O)cc1	–	50	20	–	43	–	PDH active/PDH total (Rattus norvegicus [12]): 97%; Stimulation (Rattus norvegicus [13]): 100%
COc1ccccc1C(=O)C(=O)O	–	–	–	163	–	-2	Stimulation (Rattus norvegicus [7]): -10%
CSc1ccc(C(=O)C(=O)O)cc1	82	69	–	101	–	154	Stimulation [14]: 123%
COc1ccc(C(N)C(=O)O)cc1 (stereo in doubt; D-28) [listing 2 of 2 here]	87	11	–	–	–	-14	–
CN(C)c1ccc(C(=O)C(=O)O)cc1	–	–	1	156	–	16	Stimulation (Rattus norvegicus [7]): -5%
NC(C(=O)O)c1ccccc1 (stereo not given)	–	–	–	–	–	–	PDH active/PDH total (Rattus norvegicus [15]): 13%; Stimulation (Rattus norvegicus [2]): 90%
O=C(O)C(=O)c1ccc(Cl)cc1	–	–	–	–	–	71	Stimulation (Rattus norvegicus [13]): 48%; Stimulation (Rattus norvegicus [16]): 82%
Cc1ccc(C(N)C(=O)O)cc1 (stereo not given)	–	–	24	95	36	–	–
N[C@H](C(=O)O)c1ccc(O)cc1 (stereo in doubt; L-25)	87	82	–	–	–	–	–
CCSc1ccc(C(=O)C(=O)O)cc1	82	73	164	158	231	–	–
CCSc1ccc(C(N)C(=O)O)cc1 (racemic)	80	5	–	132	–	24	Stimulation (Rattus norvegicus [7]): 20%
Cc1cc(C(=O)C(=O)O)ccc1O	89	31	2	107	21	–	–
CCCCSc1ccc(C(=O)C(=O)O)cc1	96	14	76	200	113	–	–
CSc1ccc(C(N)C(=O)O)cc1 (racemic)	76	20	–	132	–	28	Stimulation (Rattus norvegicus [7]): 65%
COc1ccc(C(N)C(=O)O)cc1 (stereo in doubt; L-27) [listing 2 of 2 here]	90	5	–	–	–	115	–
